Results published in article PMC10559049 (Heliyon, 2023).
Each block holds one molecule with its values, some of them ahead of it.

How the values were obtained:
[1] = system: LPS-treated BV2 microglial cells; settings: 15 μmol; cited from earlier work
[2] = named as a side effect restricting use; cited from earlier work
[3] = named as a side effect restricting use; cited from earlier work; remark: listed apart in the source
sEH [4] = biological target: T1, sEH (Homo sapiens, UniProt P34913); test: biochemical
T1 sequence (P34913 1-555): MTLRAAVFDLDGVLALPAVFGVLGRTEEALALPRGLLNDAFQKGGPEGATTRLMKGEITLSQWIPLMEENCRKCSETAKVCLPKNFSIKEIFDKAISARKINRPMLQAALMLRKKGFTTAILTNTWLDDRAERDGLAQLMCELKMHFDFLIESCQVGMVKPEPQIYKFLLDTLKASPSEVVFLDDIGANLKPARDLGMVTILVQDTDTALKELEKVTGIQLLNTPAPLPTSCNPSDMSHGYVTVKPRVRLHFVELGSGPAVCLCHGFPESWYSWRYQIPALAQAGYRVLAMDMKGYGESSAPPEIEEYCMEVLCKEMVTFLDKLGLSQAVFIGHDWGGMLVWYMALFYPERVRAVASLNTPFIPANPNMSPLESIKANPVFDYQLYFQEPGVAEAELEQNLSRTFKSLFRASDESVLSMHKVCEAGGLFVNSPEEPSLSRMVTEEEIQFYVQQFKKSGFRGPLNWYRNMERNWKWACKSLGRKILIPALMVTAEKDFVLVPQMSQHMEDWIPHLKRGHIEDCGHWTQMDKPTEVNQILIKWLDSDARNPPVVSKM

sEH [5] = biological target: T1, sEH; test: Enzyme kinetics analysis; assay type: biochemical
How it was run: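 Recombinant human sEH (250 ng/mL) in 25 mM Tris–HCl, pH 7.0, with 0.1 mg/mL BSA, mixed with inhibitor in methanol, then PHOME substrate added at several concentrations. Product fluorescence was read at ex 330/em 465 nm. Initial velocities at each fixed inhibitor concentration were plotted double-reciprocally (Lineweaver–Burk) to assign inhibition mode and derive Ki. Triplicates in three independent experiments, mean ± SEM.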

sEH [6] = settings: derived from the leaves of Capsicum chinense; cited from earlier work

Molecule: O=C(C=Cc1cc(O)c2c(c1)C(C(=O)NCCc1ccc(O)cc1)C(c1ccc(O)c(O)c1)O2)NCCc1ccc(O)cc1 (stereo not shown) [3,3′-demethyl-grossamide]
anti-neuroinflammatory activities via TNF-α suppression [1]: exerted anti-neuroinflammatory activities

Molecule: O=C(O)CCCCCCCCCCCNC(=O)NC12CC3CC(CC(C3)C1)C2 [AUDA, 12-(3-adamantane-1-yl-ureido)-dodecanoic acid]
water solubility [2]: limited water solubility
metabolic stability [3]: metabolic instability

IC50 (sEH [4]): 3300 ± 300 nM
Ki (sEH [5]): 1500 nM
Inhibition type (sEH [5]; Lineweaver-Burk plots): Competitive
Molecule: COc1cc([C@@H]2Oc3c(OC)cc(/C=C/C(=O)NCCc4ccc(O)cc4)cc3[C@H]2C(=O)NCCc2ccc(O)cc2)ccc1O [Compound 5, grossamide]

Molecule: O=C(/C=C/c1ccc(O)cc1)NCCc1ccc(O)cc1 [N-trans-Coumaroyltyramine]
mode of inhibition against sEH (sEH [6]): competitive inhibition

Molecule: COc1cc(/C=C/C(=O)NCCc2ccc(O)cc2)ccc1O [N-trans-feruloyltyramine]
mode of inhibition against sEH (sEH [6]): competitive inhibition

Molecule: COc1cc(/C=C(C(=O)NCCc2ccc(O)cc2)\C(=C/c2ccc(O)c(OC)c2)C(=O)NCCc2ccc(O)cc2)ccc1O [cannabisin G]
anti-neuroinflammatory activities via TNF-α suppression [1]: exerted anti-neuroinflammatory activities

Molecule: coumaroyl-amino butanol glucopyranoside
anti-neuroinflammatory activities via TNF-α suppression [1]: exerted anti-neuroinflammatory activities
